This note sets out measurements from BindingDB's records for doi:10.1016/j.bmc.2016.09.019 (Florida A&M University, 2016).

In experiment [1] the target is 5-hydroxytryptamine receptor 7 (Homo sapiens, UniProt P34969). Put plainly: Displacement of [3H]-LSD from human 5-HT7 receptor by liquid scintillation counting method.
For experiment [2], the target named is T1, 5-hydroxytryptamine receptor 2C (Homo sapiens, UniProt P28335).
T1 sequence (P28335 whole entry): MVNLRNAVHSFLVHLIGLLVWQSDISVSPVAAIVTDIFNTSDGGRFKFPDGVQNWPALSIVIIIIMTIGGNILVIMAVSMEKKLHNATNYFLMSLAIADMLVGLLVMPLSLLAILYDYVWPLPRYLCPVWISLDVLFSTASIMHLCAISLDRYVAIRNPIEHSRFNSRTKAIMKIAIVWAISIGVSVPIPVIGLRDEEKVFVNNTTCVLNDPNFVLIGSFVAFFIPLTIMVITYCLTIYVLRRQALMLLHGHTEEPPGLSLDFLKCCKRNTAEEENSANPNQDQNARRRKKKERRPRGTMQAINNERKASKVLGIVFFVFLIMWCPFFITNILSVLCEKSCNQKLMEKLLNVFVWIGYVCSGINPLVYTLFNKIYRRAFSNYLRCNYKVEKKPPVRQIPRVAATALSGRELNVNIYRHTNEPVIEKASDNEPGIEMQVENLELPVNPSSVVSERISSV
As to the kind of experiment: Displacement of [3H]-mesulergine from human 5-HT2C receptor by liquid scintillation counting method. Put shortly:
(§1)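 Binding assays run by the NIMH Psychoactive Drug Screening Program (PDSP) using its previously reported methods and radioligands. Affinity is given as Ki.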

For the next experiment, the target named is Histamine H1 receptor (Homo sapiens, UniProt P35367). Put plainly: Displacement of [3H]-pyrilamine from human histamine H1 receptor by liquid scintillation counting method. Put shortly: as §1
Chain of Histamine H1 receptor (P35367 whole entry): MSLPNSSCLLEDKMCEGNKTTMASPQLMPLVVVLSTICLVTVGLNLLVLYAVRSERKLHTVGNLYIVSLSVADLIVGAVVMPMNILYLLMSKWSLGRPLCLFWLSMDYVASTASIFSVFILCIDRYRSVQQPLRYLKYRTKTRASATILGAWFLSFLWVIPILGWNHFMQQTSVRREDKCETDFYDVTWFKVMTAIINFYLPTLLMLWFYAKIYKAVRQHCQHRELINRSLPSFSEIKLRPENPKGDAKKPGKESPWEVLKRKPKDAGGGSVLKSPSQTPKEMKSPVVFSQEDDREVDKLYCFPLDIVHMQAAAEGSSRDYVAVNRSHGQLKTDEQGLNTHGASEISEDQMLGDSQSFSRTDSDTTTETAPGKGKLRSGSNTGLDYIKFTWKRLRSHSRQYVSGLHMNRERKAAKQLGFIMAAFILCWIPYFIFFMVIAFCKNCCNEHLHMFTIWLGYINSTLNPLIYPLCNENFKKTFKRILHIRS

Each structure is given as a SMILES string.

Chain of 5-hydroxytryptamine receptor 7 (P34969 whole entry): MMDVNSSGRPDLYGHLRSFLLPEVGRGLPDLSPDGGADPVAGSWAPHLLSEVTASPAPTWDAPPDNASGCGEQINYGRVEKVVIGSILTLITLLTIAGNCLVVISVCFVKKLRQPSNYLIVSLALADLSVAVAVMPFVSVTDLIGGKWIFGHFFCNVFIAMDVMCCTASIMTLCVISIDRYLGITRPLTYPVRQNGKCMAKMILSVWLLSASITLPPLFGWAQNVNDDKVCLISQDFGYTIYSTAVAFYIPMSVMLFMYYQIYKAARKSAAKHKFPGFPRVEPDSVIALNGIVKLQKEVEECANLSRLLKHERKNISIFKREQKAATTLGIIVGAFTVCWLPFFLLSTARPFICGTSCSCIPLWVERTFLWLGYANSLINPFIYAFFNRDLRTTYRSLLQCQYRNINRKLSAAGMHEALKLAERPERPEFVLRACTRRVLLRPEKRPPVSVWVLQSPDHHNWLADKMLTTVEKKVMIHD

On to `Clc1ccc(C(=[C][C][C]N2[C][C]c3ccccc3[C]2)c2ccc(Cl)cc2)cc1`, for which the Ki in experiment [1] came out at 501 nM; in experiment [2], 2040 nM; at Histamine H1 receptor, 1000 nM.
